{"data": "Measurements from different studies", "medium": "Caco-2", "note": "Compare with care: the assays were run in different laboratories."}
{"Structure (SMILES)": "CC(C)(C)NCC(O)COc1cccc2c1CC(O)C(O)C2 (stereo not shown)", "Papp A→B": "0.0514 ×10⁻⁶ cm/s"}
{"Structure (SMILES)": "C=CC(=O)Nc1cc(Nc2nccc(-c3cn(C)c4ccccc34)n2)c(OC)cc1N(C)CCN(C)C", "pH": "pH 6.5", "Papp A→B": "12.5 ×10⁻⁶ cm/s"}
{"Structure (SMILES)": "Cn1c(=O)c2c(nc(S)n2C)n(C)c1=O", "tested at": "10 µM", "time": "2 h", "Papp A→B": "0.9 ×10⁻⁶ cm/s"}
{"Structure (SMILES)": "COCCc1ccc(OCC(O)CNC(C)C)cc1 (stereo not shown)", "pH": "pH 6.5", "Papp A→B": "13.3 ×10⁻⁶ cm/s"}
{"Structure (SMILES)": "COc1cc(Cl)c(C(=O)N[C@@H](CN[C@H]2CC[C@@H](N)CC2)Cc2ccc(C#N)cc2)cc1-c1ccc(CN[C@H](C)c2ccc(C)cc2)o1", "tested at": "2 µM", "time": "2 h", "pH": "pH 7.2", "Papp A→B": "3.9 ×10⁻⁶ cm/s"}
{"Structure (SMILES)": "CC#Cc1cncc(-c2ccc3c(c2)[C@@]2(N=C(C)C(N)=N2)[C@]2(CC[C@H](OC)CC2)C3)c1", "Papp A→B": "34.8 ×10⁻⁶ cm/s"}
{"Structure (SMILES)": "O=C1C[C@@H](c2ccc(O[C@@H]3O[C@H](CO)[C@@H](O)[C@H](O)[C@H]3O)cc2)Oc2cc(O)ccc21", "time": "2 h", "Papp A→B": "> 1 ×10⁻⁶ cm/s"}
{"Structure (SMILES)": "CNC(=C[N+](=O)[O-])NCCSCc1ccc(CN(C)C)o1", "Papp A→B": "0.4 ×10⁻⁶ cm/s"}
{"Structure (SMILES)": "Nc1cc(N2CCCCC2)nc(N)[n+]1[O-]", "tested at": "10 µM", "time": "2 h", "pH": "pH 7.4", "Papp A→B": "4.18 ×10⁻⁶ cm/s"}
{"Structure (SMILES)": "Cc1ncsc1-c1ccc(CNC(=O)[C@@H]2C[C@@H](O)CN2C(=O)[C@@H](NC(=O)C2(F)CC2)C(C)(C)C)c(OCCOc2ccc(CN3CCN(c4cc(-c5ccccc5O)nnc4N)CC3)cc2)c1", "time": "2 h", "pH": "pH 7.2", "Papp A→B": "2.2 ×10⁻⁶ cm/s"}
{"Structure (SMILES)": "Cn1c(S)nc2c1c(=O)n(Cc1ccccc1)c(=O)n2C", "tested at": "10 µM", "time": "2 h", "Papp A→B": "10 ×10⁻⁶ cm/s"}
{"Structure (SMILES)": "O=C(COCc1cccnc1)C12CC3CC(CC(C3)C1)C2", "tested at": "20 µM", "Papp A→B": "6.3 ×10⁻⁶ cm/s"}
{"Structure (SMILES)": "O=C(O)COc1cccc(Oc2ccc(-c3noc(-c4ccc(O)cc4)n3)cc2)c1", "time": "2 h", "pH": "pH 7.4", "Papp A→B": "5.3 ×10⁻⁶ cm/s"}
{"Structure (SMILES)": "CC(C)NCC(O)COc1cccc2ccccc12 (stereo not shown)", "tested at": "5 µM", "time": "1 h", "Papp A→B": "19.3 ×10⁻⁶ cm/s"}
{"Structure (SMILES)": "CC(C)c1cccc2c(-c3ccccc3)cc(-c3ccc(-c4ccc(C(=O)O)cc4)[nH]3)nc12", "Papp A→B": "1.61 ×10⁻⁶ cm/s"}
{"Structure (SMILES)": "COc1cc(F)ccc1-c1ncnc(Nc2cccc(C[S@](C)(=N)=O)c2)n1", "tested at": "2 µM", "time": "2 h", "pH": "pH 7.2", "Papp A→B": "3.5 ×10⁻⁶ cm/s"}
